Active and inactive are the calls of the source. The calls are words filed in the database; no cut-off is given here.
Legend:
[1] = Hepatotoxicity in CD1 mouse assessed as increase in serum alanine aminotransferase level at 600 mg/kg, po measured after 12 hrs; type: toxicity, organism-based; details: in vivo
Outline: (§1)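 Male CD1 mice fasted 15 h, given 600 mg/kg po, then fed ad libitum for 12 h. Whole blood taken by transcardial perfusion under 5% isoflurane, without anticoagulant, clotted 0.5 h at 25 °C, spun 1000 g 5 min at 4 °C. Serum stored at −80 °C, then assayed with commercial kits. n = 5 mice per compound; vehicle 0.9% NaCl.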

[2] = Hepatotoxicity in CD1 mouse assessed as increase in serum alkaline phosphatase level at 600 mg/kg, po measured after 12 hrs; type: toxicity, organism-based; details: in vivo; outline: as §1
[3] = Hepatotoxicity in CD1 mouse assessed as increase in serum aspartate aminotransferase level at 600 mg/kg, po measured after 12 hrs; type: toxicity, organism-based; details: in vivo; outline: as §1
[4] = Renal toxicity in CD1 mouse assessed as increase in serum creatinine level at 600 mg/kg, po measured after 12 hrs; type: organism-based; details: in vivo; outline: as §1
[5] = tested on: Hepatocyte; assay: Hepatotoxicity in primary human hepatocytes assessed as increase in lactate dehydrogenase release at 500 to 1000 uM measured after 3 to 12 hrs by fluorescence based analysis
[6] = Toxicity in CD1 mouse assessed as animal survival rate at 600 mg/kg, ip measured for every 4 hrs upto 48 hrs by Kaplan-Meier plot analysis; type: organism-based; details: in vivo
Outline: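 Male CD1 mice, four groups of n = 20, given 600 mg/kg ip or 0.9% NaCl vehicle; live animals counted every 4 h for 48 h; Kaplan-Meier survival curves plotted.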

[7] = Hepatotoxicity in CD1 mouse assessed as liver architecture at 600 mg/kg, po measured after 12 hrs by hematoxylin and eosin staining based optical microscopy; type: toxicity, organism-based; details: in vivo
Outline: (§2)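 At 12 h, mice under 5% isoflurane were exsanguinated with saline and perfusion-fixed with 10% NBF; livers fixed 24 h, moved to 80% EtOH, paraffin-embedded and sectioned. Stains: H&E (100x), nitrotyrosine, ZO-1 (200x; 3D stacks at 1000x), TUNEL (200x).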

[8] = tested on: Mus musculus; assay: Antipyretic activity against Baker's yeast-induced hyperthermia model in CD1 mouse at 80 mg/kg, po at 2 hrs post-injection by thermometer based analysis; type: functional, organism-based
Outline: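 Male CD1 mice fasted overnight (15 h); baseline rectal temperature taken, then ip pyrogen (15% baker's yeast, 0.1 mL/kg). Rectal temperature read 4 h later; only febrile animals used, grouped by equal mean temperature. Drug or 0.9% NaCl given po at 80 mg/kg; rectal temperature recorded 2 h later; fall compared with 4 h fever value. Mean ± SEM, n = 10; one-way ANOVA with Sidak post-hoc.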

[9] = tested on: Mus musculus; assay: Analgesic activity in po dosed CD1 mouse assessed as inhibition of acetic acid-induced abdominal writhing treated with acetic acid 25 mins post drug administration and measured after 5 mins for 10 mins; type: functional; details: 40 min
Outline: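 Male CD1 mice fasted 15 h; drug suspended in 0.9% NaCl with ≤10% DMSO given po at 5, 10, 20, 40, 80 mg/kg. 0.4% acetic acid 10 mL/kg ip 25 min later; writhes counted 10 min starting 5 min after acid. Compared to vehicle; mean ± SEM, n > 15 per group; ED50 from dose-response curves.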

[10] = molecular target: CYP3A4 (Homo sapiens, UniProt P08684); assay: Inhibition of CYP3A4 (unknown origin) in baculosomes preincubated for 20 mins followed by addition of CYP enzyme-specific substrate and NADP+ and measured after 30 mins by fluorescence based analysis relative to control
[11] = molecular target: Cytochrome P450 2D6 (Homo sapiens, UniProt P10635); assay: Inhibition of CYP2D6 (unknown origin) in baculosomes preincubated for 20 mins followed by addition of CYP enzyme-specific substrate and NADP+ and measured after 30 mins by fluorescence based analysis; type: ADME
Outline: (§3)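 Vivid fluorogenic screen: each compound was premixed with CYP baculosomes and a regeneration system (glucose-6-phosphate plus G6P dehydrogenase) for 20 min at room temperature. Isozyme-specific substrate and NADP+ were then added for 30 min at room temperature. Reaction stopped with 0.5 M Tris base; metabolite fluorescence read. IC50 taken from 10-point titration curves.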

[12] = Drug metabolism in CD1 mouse serum assessed as NAPQI formation at 600 mg/kg, ip measured after 12 hrs by LC-MS/MS analysis; type: ADME, organism-based; details: in vivo
Outline: (§4)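 Male CD1 mice dosed at 600 mg/kg (ip or po). Serum extracted twice with 3 vol ethyl acetate on ice (30 min, 3000 g spin), dried under N2, redissolved in 1:1 MeOH:H2O. LC-MS/MS in positive electrospray MRM mode monitoring m/z 150.3→108.1, identity checked against spiked NAPQI standard retention time (5.1 min).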

[13] = tested on: Rattus norvegicus; assay: Analgesic activity in ip dosed complete freund's adjuvant-induced Sprague Dawley rat model of hyperalgesia assessed as inhibition of inflammatory pain measured after 30 mins by von Frey analgesimetric method; type: functional; details: 0.5 h
[14] = Hepatotoxicity in CD1 mouse assessed as increase in apoptotic nuclei at 600 mg/kg, po measured after 12 hrs by TUNEL staining; type: toxicity, organism-based; details: in vivo; outline: as §2
[15] = Drug metabolism in CD1 mouse serum assessed as NAPQI formation at 600 mg/kg, po measured after 12 hrs by LC-MS/MS analysis; type: ADME, organism-based; details: in vivo; outline: as §4
[16] = tested on: HepaRG; assay: Hepatotoxicity in human HepaRG cells assessed as increase in lactate dehydrogenase release at 50 to 5000 uM […]; type: toxicity, cell-based; details: dose 50-5000 µM
[17] = molecular target: Cytochrome P450 3A4 (Homo sapiens, UniProt P08684); assay: Inhibition of CYP3A4 (unknown origin) in baculosomes preincubated for 20 mins followed by addition of CYP enzyme-specific substrate and NADP+ and measured after 30 mins by fluorescence based analysis; type: ADME; outline: as §3
[18] = Hepatotoxicity in CD1 mouse assessed as loss of chicken wire hepatic tight junctions at 600 mg/kg, po measured after 12 hrs by ZO-1 staining based optical microscopy; type: toxicity, organism-based; details: in vivo; outline: as §2
[19] = Hepatotoxicity in CD1 mouse assessed as increase in nitrotyrosine formation in liver at 600 mg/kg, po measured after 12 hrs by nitrotyrosine immunostaining based optical microscopy; details: in vivo
[20] = molecular target: CYP2E1 (Homo sapiens, UniProt P05181); assay: Inhibition of CYP2E1 (unknown origin) in baculosomes preincubated for 20 mins followed by addition of CYP enzyme-specific substrate and NADP+ and measured after 30 mins by fluorescence based analysis relative to control
[21] = tested on: HepaRG; assay: Hepatotoxicity in human HepaRG cells assessed as decrease in GSH level at 50 to 5000 uM measured after 6 to 24 hrs by Thiol tracker violet dye based fluorescence analysis; type: toxicity, cell-based; details: dose lower 50 µM, time lower 6 hrs, dose upper 5000 µM, time upper 24 hrs
Outline: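 HepaRG cells (80% confluent, serum-starved 6–8 h) exposed to 50, 100, 1000 or 5000 μM for 6, 12 or 24 h. Medium then removed and cells rinsed with D-PBS-conditioned medium. Cells were stained 30 min with ThiolTracker Violet; fluorescence read at ex 404/em 526 nm and reported as RFU for cellular GSH.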

[22] = Hepatotoxicity in CD1 mouse assessed as centrilobular hepatic hemorrhagic necrosis at 600 mg/kg, po measured after 12 hrs by hematoxylin and eosin staining based optical microscopy; type: toxicity, organism-based; details: in vivo; outline: as §2

Sequence of Cytochrome P450 2D6 (P10635 whole entry): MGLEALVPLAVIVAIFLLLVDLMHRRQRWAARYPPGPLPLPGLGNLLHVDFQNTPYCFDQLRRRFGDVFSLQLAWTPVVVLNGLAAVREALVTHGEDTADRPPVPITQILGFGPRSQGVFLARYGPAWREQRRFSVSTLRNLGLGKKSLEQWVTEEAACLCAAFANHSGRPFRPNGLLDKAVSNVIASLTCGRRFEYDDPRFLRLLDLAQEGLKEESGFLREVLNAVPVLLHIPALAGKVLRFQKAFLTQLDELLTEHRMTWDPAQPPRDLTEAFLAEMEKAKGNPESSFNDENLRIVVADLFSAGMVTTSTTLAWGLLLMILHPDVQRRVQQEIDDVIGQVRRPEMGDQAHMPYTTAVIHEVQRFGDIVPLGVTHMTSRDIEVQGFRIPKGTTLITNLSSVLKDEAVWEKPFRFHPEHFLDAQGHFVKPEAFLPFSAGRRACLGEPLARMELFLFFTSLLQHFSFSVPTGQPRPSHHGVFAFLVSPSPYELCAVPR
Sequence of Cytochrome P450 3A4 (P08684 whole entry): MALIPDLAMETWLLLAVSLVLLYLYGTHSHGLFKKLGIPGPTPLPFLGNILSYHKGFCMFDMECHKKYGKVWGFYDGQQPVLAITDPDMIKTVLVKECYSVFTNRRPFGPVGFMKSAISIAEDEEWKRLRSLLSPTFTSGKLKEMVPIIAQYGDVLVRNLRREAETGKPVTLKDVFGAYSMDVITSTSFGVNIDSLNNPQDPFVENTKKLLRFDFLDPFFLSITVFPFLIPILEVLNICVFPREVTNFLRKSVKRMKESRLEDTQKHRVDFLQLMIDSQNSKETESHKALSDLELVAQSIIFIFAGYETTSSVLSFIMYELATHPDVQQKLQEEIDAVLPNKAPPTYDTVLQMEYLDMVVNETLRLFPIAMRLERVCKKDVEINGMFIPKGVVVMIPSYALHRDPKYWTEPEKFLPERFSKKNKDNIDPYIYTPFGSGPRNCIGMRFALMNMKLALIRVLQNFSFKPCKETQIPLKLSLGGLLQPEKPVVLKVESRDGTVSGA
Sequence of CYP2E1 (P05181 whole entry): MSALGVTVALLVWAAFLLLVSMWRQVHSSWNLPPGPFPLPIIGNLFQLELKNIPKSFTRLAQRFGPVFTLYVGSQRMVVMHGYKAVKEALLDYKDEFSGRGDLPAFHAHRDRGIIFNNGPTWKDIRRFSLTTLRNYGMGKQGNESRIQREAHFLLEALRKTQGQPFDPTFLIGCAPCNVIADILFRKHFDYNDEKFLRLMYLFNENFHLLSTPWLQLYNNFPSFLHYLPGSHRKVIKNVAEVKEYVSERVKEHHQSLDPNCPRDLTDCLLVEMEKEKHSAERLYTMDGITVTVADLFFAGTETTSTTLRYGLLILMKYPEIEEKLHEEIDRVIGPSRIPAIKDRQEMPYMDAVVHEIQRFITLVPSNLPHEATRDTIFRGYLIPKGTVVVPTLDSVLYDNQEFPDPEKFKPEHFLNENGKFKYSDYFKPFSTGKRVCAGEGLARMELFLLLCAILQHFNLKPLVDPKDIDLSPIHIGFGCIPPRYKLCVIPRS
Sequence of CYP3A4 (P08684 whole entry): as the sequence (P08684 whole entry) above

SMILES	Activity [1]	Activity [2]	Activity [3]	Activity [4]	Activity [5]	further results
COc1ccc(CNC(=O)c2ccccc2S(=O)(=O)NCC(=O)Nc2ccc(O)cc2)cc1	Non-Toxic	Non-Toxic	Non-Toxic	Non-Toxic	Toxic	–
O=C(CNS(=O)(=O)c1ccccc1C(=O)NCCc1ccccc1)Nc1ccc(O)cc1	–	–	–	–	Toxic	–
O=C(CNS(=O)(=O)c1ccccc1C(=O)NCCc1ccc(O)c(O)c1)Nc1ccc(O)cc1	Non-Toxic	Non-Toxic	Non-Toxic	Non-Toxic	Non-Toxic	survival at 48 h [6]: 100%; Activity [7]: Non-Toxic; Activity [8]: Active; ED50 [9]: 14.7 µmol/kg; inhibition at 0.5 h [10]: 25%; IC50 [11]: > 10 µM; Drug metabolism [12]: Metabolite_Notdetected; ED50 [13]: 177 µmol/kg; Activity [14]: Non-Toxic; Drug metabolism [15]: Metabolite_Notdetected; Activity [16]: Non-Toxic; IC50 [17]: 4.82 µM; Activity [18]: Non-Toxic; Activity [19]: Non-Toxic; inhibition at 0.5 h [20]: 25%; Activity [21]: Non-Toxic
CNC(=O)c1ccccc1S(=O)(=O)NCC(=O)Nc1ccc(O)cc1	Non-Toxic	Non-Toxic	Non-Toxic	Non-Toxic	Non-Toxic	survival at 48 h [6]: 100%; Activity [7]: Non-Toxic; Activity [8]: Active; ED50 [9]: 45.2 µmol/kg; IC50 [11]: > 10 µM; Drug metabolism [12]: Metabolite_Notdetected; ED50 [13]: 198 µmol/kg; Activity [14]: Non-Toxic; Drug metabolism [15]: Metabolite_Notdetected; Activity [16]: Non-Toxic; IC50 [17]: > 10 µM; Activity [18]: Non-Toxic; Activity [19]: Non-Toxic; Activity [21]: Non-Toxic
O=C(CNS(=O)(=O)c1ccccc1C(=O)NCc1ccc(Cl)c(Cl)c1)Nc1ccc(O)cc1	Non-Toxic	Non-Toxic	Non-Toxic	Non-Toxic	Non-Toxic	–
Cc1ccc(CNC(=O)c2ccccc2S(=O)(=O)NCC(=O)Nc2ccc(O)cc2)cc1	Non-Toxic	Non-Toxic	Non-Toxic	Non-Toxic	Toxic	–
O=C(CNS(=O)(=O)c1ccccc1C(=O)NCc1ccccn1)Nc1ccc(O)cc1	Non-Toxic	Non-Toxic	Non-Toxic	Non-Toxic	Toxic	–
NC(=O)c1ccccc1S(=O)(=O)NCC(=O)Nc1ccc(O)cc1	–	–	–	–	Toxic	–
O=C(CNS(=O)(=O)c1ccccc1C(=O)N1CCN(Cc2ccccc2)CC1)Nc1ccc(O)cc1	–	–	–	–	Toxic	–
CN(C)C(=O)c1ccccc1S(=O)(=O)NCC(=O)Nc1ccc(O)cc1	Non-Toxic	Non-Toxic	Non-Toxic	Non-Toxic	Toxic	–
CC(C)CNC(=O)c1ccccc1S(=O)(=O)NCC(=O)Nc1ccc(O)cc1	Non-Toxic	Non-Toxic	Non-Toxic	Non-Toxic	Toxic	–
O=C(CNS(=O)(=O)c1ccccc1C(=O)NCc1ccccc1)Nc1ccc(O)cc1	–	–	–	–	Toxic	–
O=C(CNS(=O)(=O)c1ccccc1C(=O)NCc1cccc(Cl)c1)Nc1ccc(O)cc1	Non-Toxic	Non-Toxic	Non-Toxic	Non-Toxic	Toxic	–
O=C(CNS(=O)(=O)c1ccccc1C(=O)NCc1ccc([N+](=O)[O-])cc1)Nc1ccc(O)cc1	Non-Toxic	Non-Toxic	Non-Toxic	Non-Toxic	Non-Toxic	–
O=C(CNS(=O)(=O)c1ccccc1C(=O)N1CCOCC1)Nc1ccc(O)cc1	–	–	–	–	Non-Toxic	–
CC(=O)Nc1ccc(O)cc1 [ACETAMINOPHEN]	Toxic	Toxic	Toxic	Toxic	–	Activity [8]: Active; Activity [22]: Toxic; ED50 [9]: 68.6 µmol/kg; IC50 [11]: > 10 µM; Drug metabolism [12]: Metabolite_Detected; ED50 [13]: 245 µmol/kg; Activity [14]: Toxic; Drug metabolism [15]: Metabolite_Detected; Activity [16]: Toxic; Activity [18]: Toxic; Activity [19]: Toxic; Activity [21]: Toxic
CCCCNC(=O)c1ccccc1S(=O)(=O)NCC(=O)Nc1ccc(O)cc1	Non-Toxic	Non-Toxic	Non-Toxic	Non-Toxic	Toxic	–
O=C(CNS(=O)(=O)c1ccccc1C(=O)NC1CCCC1)Nc1ccc(O)cc1	Non-Toxic	Non-Toxic	Non-Toxic	Non-Toxic	Toxic	–
CC(C)NC(=O)c1ccccc1S(=O)(=O)NCC(=O)Nc1ccc(O)cc1	–	–	–	–	Toxic	–
O=C(CNS(=O)(=O)c1ccccc1C(=O)NCCN1CCCC1)Nc1ccc(O)cc1	Non-Toxic	Non-Toxic	Non-Toxic	Non-Toxic	Non-Toxic	–
